# Measured values: PubChem BioAssay
# Calls of active or inactive are those of the source.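 Rule for the calls, unless noted: active = GFP response above 150% of the DMSO level; inconclusive = fewer than 70 events counted for a yeast strain; inactive = the rest.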
# Assays:
# [1] = hit retest on RPL19A-GFP reporter strain – cell-based, S. cerevisiae, flow cytometry, cherry picks, mother/daughter gates, confirmation (AID 2270;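 active = GFP response below 50% of the DMSO control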); settings: 3 h, at 10 µM, stronger effect = lower value, 100 = same GFP as DMSO wells
# [2] = yeast TOR pathway reporter LAP4-GFP change – cell-based, cherry picks, flow cytometry, mother/daughter gates, confirmation (AID 2271;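 active = GFP response above 150% of the DMSO control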;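 note: ratio of sample to DMSO plate mean so 100% equals DMSO level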); settings: S. cerevisiae LAP4-GFP strain, 3 h, at 10 µM, stronger effect = higher value, 100 means same as DMSO control
# Outline: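 System: Alexa 633-stained baker's yeast GFP-fusion strain; quantity: 0.2 OD600 cells; timing: compound exposure 3 h at 30 °C, end-over-end rotation; detection: HT flow cytometry, GFP fluorescence channel; measure: per-gate (all, mother, daughter) GFP response vs DMSO; control set: DMSO-only negative wells, rapamycin 400 ng/mL positive wells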
# [3] = TOR pathway reporter MEP2-GFP, retest of hits – S. cerevisiae, flow cytometry GFP, cherry picks, confirmation (AID 2272;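 active = GFP response above 150% of the DMSO control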;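 note: ratio of well signal to plate DMSO mean so 100% equals DMSO level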); settings: S. cerevisiae MEP2-GFP strain, 3 h, at 10 µM, stronger effect = higher value
# [4] = yeast AGP1-GFP fluorescence change, single-dose – cell-based, flow cytometry, S. cerevisiae, cherry picks, confirmation (AID 2273);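 note: median GFP channel fluorescence over the whole cell population gate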; settings: S. cerevisiae AGP1-GFP strain, 3 h, at 10 µM
# [5] = TOR pathway CIT2 reporter hit retest – S. cerevisiae, GFP fusion, cherry picks, mother/daughter gates, confirmation (AID 2274); settings: S. cerevisiae CIT2-GFP strain, flow cytometry, 3 h, at 10 µM, stronger effect = higher value
# [6] = measured here: daughter cell gate
# [7] = measured here: mother cell gate
# [8] = measured here: daughter cell gate response
# [9] = measured here: mother cell gate response
SMILES,GFP response vs DMSO [1],"GFP response vs DMSO [1, 6]","GFP response vs DMSO [1, 7]",GFP response relative to DMSO [2],"GFP response relative to DMSO [2, 8]","GFP response relative to DMSO [2, 9]",GFP response vs DMSO [3],"GFP response, % of DMSO [4]","GFP response, % of DMSO [5]","GFP response, % of DMSO [5, 6]","GFP response, % of DMSO [5, 7]"
COc1ccc(/C(C)=N/NC(=O)c2ccc(N(C)C)cc2)cc1,103% (inactive),102%,103%,95% (inactive),94.1%,97.2%,104% (inactive),101% (inactive),104% (inactive),103%,104%
COc1ccc(OC)c(S(=O)(=O)N2Cc3ccccc3CC2C(=O)O)c1 (centres undefined),100% (inactive),101%,99.4%,104% (inactive),101%,106%,106% (inactive),102% (inactive),101% (inactive),103%,103%
Cc1cc(C)nc(/N=C(\N)N2CCCCCC2)n1,99.3% (inactive),100%,100%,103% (inactive),104%,102%,99.5% (inactive),99.5% (inactive),101% (inactive),100%,100%
CCN(CC)Cc1c(O)ccc2c(C)c(CC(=O)OC)c(=O)oc12,103% (inactive),101%,100%,101% (inactive),97.5%,102%,103% (inactive),106% (inactive),100% (inactive),99.2%,95.6%
Cc1cc(S(=O)(=O)c2ccc([N+](=O)[O-])cn2)ccc1Br,87.9% (inactive),89.9%,82.2%,143% (inactive),118%,156%,114% (inactive),113% (inactive),120% (inactive),138%,103%
O=C(Nc1nnc(-c2ccc(F)cc2)o1)c1cccc([N+](=O)[O-])c1,102% (inactive),97%,101%,157% (active),169%,152%,110% (inactive),97% (inactive),101% (inactive),103%,99.3%
Cc1cccn2c(N)c(-c3ccccc3)nc12,97.4% (inactive),97.3%,97.1%,95.3% (inactive),96.5%,90.6%,106% (inactive),102% (inactive),104% (inactive),102%,96.8%
NNC(=O)c1ccc(COc2ccc3ccccc3c2)cc1,98% (inactive),96.1%,95.7%,101% (inactive),101%,102%,99% (inactive),94.9% (inactive),93% (inactive),93.8%,91.9%
COc1ccc(-c2nnc(NC(=O)c3ccc([N+](=O)[O-])o3)o2)c(OC)c1,101% (inactive),100%,101%,95.4% (inactive),92.8%,96.1%,100% (inactive),98% (inactive),105% (inactive),105%,103%
COc1ccc(NC(=S)N2CCC(c3ccccc3)C2)cc1 (centres undefined),103% (inactive),98.8%,98%,97% (inactive),95.9%,97.3%,101% (inactive),98.6% (inactive),97.3% (inactive),93.8%,94.4%
N#C/C(=C\c1c(N2CCCCCC2)nc2ccccn2c1=O)C(=O)NC1CCS(=O)(=O)C1 (centres undefined),99.9% (inactive),101%,99.7%,105% (inactive),107%,103%,116% (inactive),98.7% (inactive),109% (inactive),111%,108%
Cc1cccc(Cn2cc(/C=C/[N+](=O)[O-])c3ccccc32)c1,106% (inactive),103%,98%,111% (inactive),107%,114%,103% (inactive),101% (inactive),97.3% (inactive),95.6%,93.2%
CC1=CCC(C(=O)O)C(C(=O)Nc2ccc(-c3nc4ccc(C)cc4s3)cc2)C1 (centres undefined),99.2% (inactive),100%,100%,96.1% (inactive),96.6%,96.2%,98.8% (inactive),101% (inactive),112% (inactive),110%,113%
CC(=O)SC(C[N+](=O)[O-])c1cn(C(C)=O)c2ccccc12 (centres undefined),98.6% (inactive),102%,90.1%,242% (active),216%,236%,96.8% (inactive),98% (inactive),94.4% (inactive),97.4%,88.2%
COc1ccc(N2CCN(C(=O)c3ccc(OCC4CCCO4)cc3)CC2)cc1 (centres undefined),99.2% (inactive),98.8%,98.3%,99.5% (inactive),101%,98.4%,99% (inactive),99.8% (inactive),100% (inactive),101%,99.3%
N#Cc1cc(Sc2ccccn2)c([N+](=O)[O-])cc1C#N,107% (inactive),110%,106%,121% (inactive),123%,118%,143% (inactive),106% (inactive),123% (inactive),125%,120%
CC(=O)Oc1ccc(/C=c2\sc3ncnn3c2=O)cc1,100% (inactive),102%,97.8%,123% (inactive),122%,125%,101% (inactive),98.8% (inactive),100% (inactive),103%,96%

SMILES,GFP response vs DMSO [1],"GFP response vs DMSO [1, 6]","GFP response vs DMSO [1, 7]",GFP response relative to DMSO [2],"GFP response relative to DMSO [2, 8]","GFP response relative to DMSO [2, 9]",GFP response vs DMSO [3],"GFP response, % of DMSO [4]","GFP response, % of DMSO [5]","GFP response, % of DMSO [5, 6]","GFP response, % of DMSO [5, 7]"
COc1ccc(/C=C/C(=O)c2ccc(Cl)cc2)c(OC)c1,97.6% (inactive),98.9%,96.1%,104% (inactive),102%,106%,100% (inactive),90.2% (inactive),99.7% (inactive),99.1%,97.3%
O=[N+]([O-])c1ccc(N2N=C(c3ccco3)CC2c2ccccc2)cc1 (centres undefined),104% (inactive),104%,97.7%,107% (inactive),104%,108%,131% (inactive),99.8% (inactive),105% (inactive),105%,103%
O=C(O)Cc1sc(Nc2ccc(F)cc2)nc1-c1cccs1,97.6% (inactive),99.4%,97%,129% (inactive),125%,135%,110% (inactive),108% (inactive),103% (inactive),103%,103%
O=C1c2cccc3cccc(c23)C(=O)N1c1nccs1,103% (inactive),102%,104%,116% (inactive),117%,112%,133% (inactive),106% (inactive),130% (inactive),132%,131%
Cc1nn(Cc2ccccc2Cl)c(C)c1C(=O)NCc1ccco1,99.3% (inactive),101%,98.8%,97.7% (inactive),101%,98.4%,99.3% (inactive),99.3% (inactive),98.6% (inactive),99.3%,100%
COc1ccc(CC2=CC(=O)c3ccccc3C2=O)cc1,99.7% (inactive),99.3%,99.3%,101% (inactive),99.3%,102%,104% (inactive),94.5% (inactive),96.4% (inactive),96.4%,94.5%
COc1ccc(CC2=C(O)c3ccccc3C(=O)C2=O)cc1,95.1% (inactive),91.3%,96.1%,129% (inactive),113%,135%,97.2% (inactive),97% (inactive),80.6% (inactive),81.6%,80.4%
O=C(O)CSc1nnc(-c2ccncc2)n1CCc1ccccc1,98.2% (inactive),98.4%,100%,102% (inactive),98.7%,103%,100% (inactive),98.3% (inactive),91.3% (inactive),91.5%,90.2%
S=c1[nH]nc(-c2ccco2)n1/N=C/C(Cl)=C/c1ccccc1,98.4% (inactive),98.5%,98.3%,129% (inactive),121%,131%,112% (inactive),95.6% (inactive),97.8% (inactive),100%,94.5%
Cc1ccc(/C=N\NC(=O)c2cc(OCC(F)(F)F)ccc2OCC(F)(F)F)cc1,100% (inactive),101%,100%,91.5% (inactive),91.2%,92.9%,94.1% (inactive),102% (inactive),105% (inactive),108%,106%
Cc1c(NC2=C(Cl)C(=O)N(c3ccccc3Cl)C2=O)c(=O)n(-c2ccccc2)n1C,94.7% (inactive),96.6%,95.6%,93.7% (inactive),96.6%,94.1%,96.6% (inactive),102% (inactive),110% (inactive),108%,110%
Cc1ccc(/C=C2/SC(=S)N(C3CCCCC3)C2=O)o1,100% (inactive),100%,98.6%,157% (active),145%,161%,126% (inactive),106% (inactive),98.8% (inactive),101%,89.5%
COc1cc(C)c(C)cc1S(=O)(=O)N1CCCCC1c1cccnc1 (centres undefined),98.4% (inactive),98.8%,99.2%,102% (inactive),105%,99.5%,99.5% (inactive),100% (inactive),96.4% (inactive),100%,95.6%
Nc1nc(SCC(=O)Nc2cc(C(F)(F)F)ccc2N2CCOCC2)n[nH]1,99% (inactive),99.9%,97.9%,101% (inactive),101%,98.3%,105% (inactive),101% (inactive),99.7% (inactive),99.1%,98.5%
Cc1ccc(N(C(=O)CCCC(=O)Nc2ccccn2)C(C(=O)NC2CCCC2)c2ccc(O)cc2)cc1C (centres undefined),98.4% (inactive),99%,99.8%,98.7% (inactive),98.7%,98.3%,117% (inactive),111% (inactive),111% (inactive),108%,112%
CCOc1ccc(-c2nc(-c3ccc(OC)cc3)no2)cc1OCC,101% (inactive),101%,101%,94.2% (inactive),92.2%,93.6%,102% (inactive),96% (inactive),99.3% (inactive),100%,99.1%
Cc1cccn2c(=O)c(/C=C(\C#N)C(=O)NC3CCS(=O)(=O)C3)c(N3CC(C)OC(C)C3)nc12 (centres undefined),97.8% (inactive),99.4%,99.7%,92.8% (inactive),96%,92.9%,100% (inactive),104% (inactive),99.7% (inactive),103%,99.7%
